How the values were obtained:
[1] = melting temperature; fluorescence melt of hairpins on a sequencing array, two-state fit, raised by 9.35 °C to match UV melts; settings: sodium 0.088 M
Outline: (§1)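 Bootstrapped two-state fits yielded melting temperature and folding enthalpy for library hairpins. Cy3 fluorescence, with annealed Cy3 and quencher oligos, was imaged on a sequenced MiSeq flow cell in 50 mM Na-HEPES pH 8.0, 25 mM NaCl in 2.5 °C steps up to 60 °C, and normalised to pre-quench Cy3 and to control constructs. Four replicates were combined by inverse variance, and fitted temperatures were raised by 9.35 °C to match UV melts.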

[2] = folding enthalpy; higher = less favourable; fluorescence melt of hairpins on a sequencing array, two-state fit; settings: sodium 0.088 M
Outline: as §1

Sequence | Tm [1] | folding enthalpy [2]
GTCAACGGAAACGTCGAC (((.(((....))).))) | 44.4 °C | -33 kcal/mol
GTCAAGAAATTGAC (((((....))))) | 40.8 °C | -21.6 kcal/mol
GTCAAGCCGAAAGGCGAC (((..(((....)))))) | 45.1 °C | -12.2 kcal/mol
GTCAAGGGAAACCTCGAC (((.(((....))).))) | 37.5 °C | -19.1 kcal/mol
GTCAAGGGAAACTTTGAC (((((.(....).))))) | 40.3 °C | -26.4 kcal/mol
GTCACAGCGAAAGCTGAC (((..(((....)))))) | 34.2 °C | -10.4 kcal/mol
GTCACAGGAAACTGTAAC ((.((((....)))).)) | 30.9 °C | -17.3 kcal/mol
GTCACCACGAAAGTGGAC (((..(((....)))))) | 31.1 °C | -7.89 kcal/mol
GTCACCGAAAGGTAGAC ((((((....))).))) | 51 °C | -18.9 kcal/mol
GTCACCGAAAGGTAGGAC ((((((....)))..))) | 37.4 °C | -17.2 kcal/mol
GTCACCGAAAGGTGAGAC ((((((....)))..))) | 48 °C | -10.3 kcal/mol
GTCACCGAAAGGTGCGAC ((((((....)))..))) | 58.5 °C | -13 kcal/mol
GTCACCGAAAGGTTCGAC ((((((....)))..))) | 30.3 °C | -14.9 kcal/mol
GTCACCGAAAGGTTGAC ((((((....))).))) | 51.4 °C | -27 kcal/mol
GTCACCGGAAACGGTGGC (.(((((....))))).) | 63.5 °C | -29.4 kcal/mol
GTCACGCGAAAGCGCGAC (((.(((....))).))) | 58.9 °C | -29.6 kcal/mol
GTCACGGAAACGTGAC ((((((....)))))) | 69.2 °C | -34.4 kcal/mol
GTCACGGGAAACCGCGAC (((.(((....))).))) | 50.8 °C | -30.4 kcal/mol
GTCACGTCGAAAGACGAC (((..(((....)))))) | 32.1 °C | -9.85 kcal/mol

Sequence | Tm [1] | folding enthalpy [2]
GTCACTCCGAAAGGAGAC (((..(((....)))))) | 31.6 °C | -8.95 kcal/mol
GTCACTTCGAAAGAAGAC (((..(((....)))))) | 26.7 °C | -8.67 kcal/mol
GTCAGAGGAAACCCTGAC (((((.(....).))))) | 43.8 °C | -32.4 kcal/mol
GTCAGAGGAAACTCCAAC ((..(((....)))..)) | 17.2 °C | -4.46 kcal/mol
GTCAGCACGAAAGTGGAC (((..(((....)))))) | 37.6 °C | -18 kcal/mol
GTCAGCGAAAGCTCGAC ((((((....))).))) | 48 °C | -19.8 kcal/mol
GTCAGCGAAAGCTCTGAC ((((((....)))..))) | 37.3 °C | -18.5 kcal/mol
GTCAGCGAAAGCTGAGAC ((((((....)))..))) | 49 °C | -8.85 kcal/mol
GTCAGCGAAAGCTTGAC ((((((....))).))) | 49.9 °C | -25.6 kcal/mol
GTCAGCGCGAAAGCGGAC (((..(((....)))))) | 46.6 °C | -15.6 kcal/mol
GTCAGCGGAAACGCTGGC (.(((((....))))).) | 63.7 °C | -24.6 kcal/mol
GTCAGGGGAAACCCTGAC (((((((....))))))) | 65.1 °C | -41.9 kcal/mol
GTCAGGTCGAAAGACGAC (((..(((....)))))) | 43.1 °C | -16.8 kcal/mol
GTCAGTACGAAAGTAGAC (((..(((....)))))) | 31 °C | -17.2 kcal/mol
GTCAGTGGAAACACTAAC ((.((((....)))).)) | 30.9 °C | -17.4 kcal/mol
GTCAGTGGAAACATTGGC (.((.((....)).)).) | 30.6 °C | -26.2 kcal/mol
GTCATACCGAAAGGTGAC (((..(((....)))))) | 43 °C | -19 kcal/mol
GTCATACGAAAGTAAGAC (((.(((....))).))) | 43.5 °C | -25.6 kcal/mol
GTCATACGAAAGTAGAC (((.(((....)))))) | 42.4 °C | -28.2 kcal/mol

From the array DNA melting data of Ke et al. (doi:10.1101/2024.01.08.574731)
